Reference: article PMC5114201 (Drugs in R&D, 2016)
Ends that are not written are not given here.

How the values were obtained:
[1] = Vital signs after single oral dose, phase I study; assay type: in vivo, human; details: 24 h post dose, healthy subjects, mean ± SD, n = 4
Summary of the method: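 In cohorts of four drug and two placebo (sterile water) subjects, a single oral solution was taken at 08:00 after an overnight fast, followed by 200 ml water. Blood pressure, heart rate, pulse oximetry, temperature and breathing rate were recorded pre-dose and at 0.25–24 h post dose. Values were reported as mean ± SD (range) and compared against placebo.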

[2] = Safety and tolerability; assay type: in vivo, human; details: healthy subjects, 12-lead ECG at 1, 3, 6 and 12 h post dose, all cohorts
Summary of the method: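 Single-blind, randomized, placebo-controlled dose escalation in healthy adults. Each cohort of six had four on drug and two on sterile-water placebo. Drug was dissolved in sterile water and drunk standing, then 200 ml water, at 08:00 after fasting from midnight. A 12-lead ECG was taken pre-dose and at 1, 3, 6 and 12 h. Vital signs and clinical laboratory tests were also monitored.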

[3] = Urinalysis, phase I study; assay type: in vivo, human; details: healthy subjects, n = 4
Summary of the method: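 Healthy volunteers were randomized within each dose cohort to oral drug solution in sterile water (four subjects) or sterile-water placebo (two subjects). They fasted from midnight, were dosed at 08:00 and had no food for 2 h afterwards. Urinalysis was done before dosing and 24 h after. Dipstick-type read-outs were compared with normal ranges or indications.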

[4] = system: Caco-2 monolayer; details: cited from earlier work
[5] = intravenously administered into rats; ref unpublished preclinical toxicological data; cited from earlier work
[6] = 0.08 mg/kg single oral dose, 0 h pre dose (baseline)
[7] = 0.08 mg/kg single oral dose, 24 h post dose
[8] = 0.7 mg/kg single oral dose, 0 h pre dose (baseline)
[9] = 0.7 mg/kg single oral dose, 24 h post dose

- Urine bilirubin [3, 6]: Negative
- Urine glucose [3, 6]: Normal
- Urine haemoglobin [3, 6]: Negative
- Urine ketones [3, 6]: Negative
- Urine nitrite [3, 6]: Negative
- Urine protein [3, 6]: Negative
- Urine urobilinogen [3, 6]: Normal
- Urine bilirubin [3, 7]: Negative
- Urine glucose [3, 7]: Normal
- Urine haemoglobin [3, 7]: Negative
- Urine ketones [3, 7]: Negative
- Urine nitrite [3, 7]: Negative
- Urine protein [3, 7]: Negative
- Urine urobilinogen [3, 7]: Normal
- Urine bilirubin [3, 8]: Negative
- Urine glucose [3, 8]: normal
- Urine haemoglobin [3, 8]: Negative
- Urine ketones [3, 8]: Negative
- Urine nitrite [3, 8]: Negative
- Urine protein [3, 8]: Negative
- Urine urobilinogen [3, 8]: Normal
- Urine bilirubin [3, 9]: Negative
- Urine glucose [3, 9]: normal
- Urine haemoglobin [3, 9]: Negative
- Urine ketones [3, 9]: Negative
- Urine nitrite [3, 9]: Negative
- Urine protein [3, 9]: Negative
- Urine urobilinogen [3, 9]: Normal
Sequence: RVYIHPFHL [DAA-I, Des-aspartate-angiotensin I]
- Blood pressure, diastolic ([1]; 0.08 mg/kg single oral dose): 68 ± 5 mmHg
- Blood pressure, systolic ([1]; 0.08 mg/kg single oral dose): 120 ± 4 mmHg
- Blood pressure, diastolic ([1]; 0.7 mg/kg single oral dose): 67 ± 7 mmHg
- Blood pressure, systolic ([1]; 0.7 mg/kg single oral dose): 114 ± 7 mmHg
- ECGs [2]: normal
- Transport across Caco-2 monolayer [4]: cross the Caco-2 monolayer via passive diffusion
- Time to degradation by plasma enzymes [5]: 2 to 5 min
